Measured values as given in publication PMC9136973 (ACS Central Science, 2022).
In brackets after ≈: the same amount, converted by molar mass.

Tests used:
MOLT-4 cells = assay: Xenotransplantation in zebrafish embryos; type: in vivo; settings: 500 nM, 48 h
How it was run: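 Wild-type TE zebrafish embryos at 32 hpf each received ~1 nL (~200) CFDA SE-labeled MOLT-4 cells into the perivitelline space, then 1 h at 28 °C. Well-engrafted embryos were treated with test compound (500 nM) or DMSO for 48 h at 35 °C, with development monitored. Embryos were dissociated through a 40 μm strainer and labeled cells quantified by flow cytometry. Fold change was taken against the DMSO-group mean.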

Hsp70, Hsp40, and Hsp27 = assay: Immunoblot of heat shock response proteins in K562 cells; type: cell-based, human; settings: 48 h, cytotoxic concentration
[1] = Aqueous thermodynamic solubility; type: physicochemical; settings: phosphate-buffered saline, pH 7.4
[2] = target: recombinant Hsp90α CTD protein (Homo sapiens, UniProt P07900); assay: Cell-free thermal shift assay; type: binding; settings: 100 µM
How it was run: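 Recombinant human Hsp90α CTD (residues 563–732, 5 μM) was mixed with test compound in 1× PBS, pH 7.5, and incubated for 2 h. SYPRO orange (6×) was added and samples were heated with increasing temperature up to 95 °C. Tm was compared with the DMSO vehicle control.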

Sequence of recombinant Hsp90α CTD protein (P07900 563-732): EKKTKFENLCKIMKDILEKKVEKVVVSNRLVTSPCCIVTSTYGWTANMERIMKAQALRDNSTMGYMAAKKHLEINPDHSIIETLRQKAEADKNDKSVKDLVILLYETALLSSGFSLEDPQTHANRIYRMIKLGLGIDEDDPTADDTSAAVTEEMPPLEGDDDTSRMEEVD

CCNC(=O)c1noc(-c2cc(C(C)C)c(O)cc2O)c1-c1ccc(CN2CCOCC2)cc1 [AUY922]
toxicity on the development of xenotransplanted embryos (MOLT-4 cells): No toxicity
number of transplanted MOLT4 cells vs DMSO-treated group (MOLT-4 cells; flow cytometry): significantly reduced
induction of heat shock response (expression of Hsp70, Hsp40, Hsp27) (Hsp70, Hsp40, and Hsp27): led to HSR induction

Cc1nccn1CC1CCc2c(c3ccccc3n2C)C1=O (centres unmarked) [Ondansetron]
solubility thermodynamic [1]: 95 µM (≈ 27.9 µg/mL)

CO[C@H]1[C@H](OC(=O)c2ccc(C)[nH]2)[C@H](O)[C@@H](Oc2ccc3c(O)c(NC(=O)c4c[nH]c(C(=O)Nc5c(O)c6ccc(O[C@H]7OC(C)(C)[C@@H](OC)[C@H](OC(=O)c8ccc(C)[nH]8)[C@@H]7O)c(C)c6oc5=O)c4C)c(=O)oc3c2C)OC1(C)C [coumermycin A1]
effect on thermal stability of Hsp90α CTD protein [2]: stabilized
